Laboratory results taken from article PMC11600146 (JACS Au, 2024).
pIC50: −log10 of the molar value. Values after ≈ are worked out from the molar mass of the structure shown. “Also recorded” adds a separate entry of the source.

Key:
K. pneumoniae 10031 [1] = experiment: MIC assay, broth microdilution; type: cell-based; settings: Klebsiella pneumoniae, 10031, 22 h, read-out: K. pneumoniae 10031 MIC (μg/mL)
Summary of the method: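 Broth microdilution adapted from NCCLS methods. Overnight cultures were diluted to OD600 0.006 in cation-adjusted Mueller–Hinton medium with 7% DMSO and incubated with a range of test compound concentrations at 37 °C for 22 h. MTT (5 mg/mL) was added for 3 h, solubilized with 2-propanol, and read as the absorbance difference at 570 and 690 nm. MIC was the lowest concentration with readings within 4-fold of bacteria-free wells.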

E. coli 25922 [2] = experiment: MIC assay, broth microdilution; type: cell-based; settings: Escherichia coli, 25922, 22 h, read-out: E. coli 25922 MIC (μg/mL)
K. pneumoniae LpxH = target: T1, K. pneumoniae LpxH (Klebsiella pneumoniae, UniProt A6T5R0); experiment: LpxE-coupled LpxH activity assay; type: biochemical
T1 sequence (A6T5R0 1-240): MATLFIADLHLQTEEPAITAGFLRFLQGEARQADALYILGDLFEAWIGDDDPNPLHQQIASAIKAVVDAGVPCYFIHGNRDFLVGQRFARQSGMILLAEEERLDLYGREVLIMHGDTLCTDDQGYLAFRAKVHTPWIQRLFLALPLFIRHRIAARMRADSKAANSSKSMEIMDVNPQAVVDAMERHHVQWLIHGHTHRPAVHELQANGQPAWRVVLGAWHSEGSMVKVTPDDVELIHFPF
Summary of the method: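 LpxE-coupled assay with GB1-K. pneumoniae LpxH-His10, 10 ng/mL final (1 ng/mL for two analogs, with an extended time course), 100 μM UDP-DAGn. Buffer: Tris-HCl pH 8.0, BSA, Triton X-100, 1 mM MnCl2, DTT, 10% DMSO. Reaction at 37 °C; time-point aliquots quenched with 5 mM EDTA, then A. aeolicus LpxE 5 μg/mL for 30 min, formic acid, malachite green, A620. Triplicates. IC50 from dose–response fit; Ki = IC50/(1+[S]/KM), KM 68.1 μM.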

HepG2 cells = experiment: In vitro cytotoxicity, CellTiter-Glo 2.0 cell viability assay; type: cell-based; settings: HepG2, 100 μM (63 μg/mL), 24 h
E. coli 25922 [3] = experiment: Spontaneous resistance development; type: cell-based
Summary of the method: (§1)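 Five to six colonies per strain, from antibiotic-free LB agar, grown to OD 1 and concentrated tenfold. […] Colonies repassaged on fresh 8× MIC plates for 48 h, counted and sequenced. Frequency is resistant growth divided by initial inoculum density.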

K. pneumoniae 10031 [4] = experiment: Time-kill kinetics; type: cell-based
K. pneumoniae 10031 [5] = experiment: Spontaneous resistance development; type: cell-based
Summary of the method: as §1

E. coli LpxH = target: T2, E. coli LpxH (Escherichia coli, UniProt P43341); experiment: LpxE-coupled LpxH activity assay; type: biochemical
T2 sequence (P43341 1-240): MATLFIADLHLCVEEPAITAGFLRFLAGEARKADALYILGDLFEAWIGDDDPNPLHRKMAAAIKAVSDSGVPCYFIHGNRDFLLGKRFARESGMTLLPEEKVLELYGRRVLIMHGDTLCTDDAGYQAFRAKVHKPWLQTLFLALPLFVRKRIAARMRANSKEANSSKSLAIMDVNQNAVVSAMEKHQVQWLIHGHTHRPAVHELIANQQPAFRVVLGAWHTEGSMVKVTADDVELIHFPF
Summary of the method: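 LpxE-coupled assay with GB1-E. coli LpxH-His10 (10 ng/mL in 2× enzyme/inhibitor mix; 0.5 ng/mL final for two analogs, with a longer time course). Mixes were preincubated 10 min at 37 °C and quenched with EDTA, then LpxE 30 min, malachite green, A620. Run in triplicate. IC50 fitted; Ki from competitive equation, KM 61.7 μM.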

HEK293 cells = experiment: In vitro cytotoxicity, CellTiter-Glo 2.0 cell viability assay; type: cell-based

SMILES	MIC (K. pneumoniae 10031 [1])	MIC (E. coli 25922 [2])	pIC50 (K. pneumoniae LpxH)	cytotoxicity (cell viability) (HepG2 cells)	Rate of spontaneous resistance mutations @4× MIC (E. coli 25922 [3]; E. coli 25922, 4× MIC)	Rate of spontaneous resistance mutations @8× MIC (E. coli 25922 [3]; E. coli 25922, 8× MIC)	type of antibiotic action (K. pneumoniae 10031 [4]; time-kill, regrowth prevented up to 24 h at or above the MIC)	reduction of bacterial viability (K. pneumoniae 10031 [4]; within 6 h, at or above the MIC)	Rate of spontaneous resistance mutations @4× MIC (K. pneumoniae 10031 [5]; K. pneumoniae 10031, 4× MIC)	Rate of spontaneous resistance mutations @8× MIC (K. pneumoniae 10031 [5]; K. pneumoniae 10031, 8× MIC)	pIC50 (E. coli LpxH)	cytotoxicity (cell viability) (HEK293 cells; HEK293, 100 μM (63 μg/mL), 24 h)	safety index (HEK293 cells; no cytotoxicity at 63 μg/mL in HEK293 or HepG2 versus MICs 0.31 and 0.04 μg/mL)
CC(=O)N1CCc2cc(S(=O)(=O)N3CCN(c4cc(C(F)(F)F)cc(Cl)n4)CC3)ccc21 [JH-LPH-92]	0.08 µg/mL (≈ 0.164 µM)	> 64 µg/mL	–	–	–	–	–	–	–	–	–	–	–
CC(=O)N1CCc2cc(S(=O)(=O)N3CCN(c4nccc(C(F)(F)F)n4)CC3)ccc21 [JH-LPH-93]	1.3 µg/mL (≈ 2.85 µM)	–	7.00	–	–	–	–	–	–	–	–	–	–
CN(c1ccccc1C(=O)Nc1ccc(S(=O)(=O)N2CCN(c3cc(C(F)(F)F)cc(Cl)n3)CC2)cc1)S(C)(=O)=O [JH-LPH-107]	–	0.31 µg/mL (≈ 0.49 µM)	9.89	did not cause any significant cytotoxicity; also recorded: no significant cytotoxicity	2.5 × 10^-9	1.4 × 10^-9	bactericidal	> 1000 fold	2.0 × 10^-9	9.1 × 10^-10	9.89	did not cause any significant cytotoxicity; also recorded: no significant cytotoxicity	> 100 fold
